What was measured:
Spleen [1] = assay: Drug uptake in spleen of healthy Swiss Webster mouse at 3.7 MBq, iv after 40 mins; format: ADME, organism-based; conditions: in vivo
Outline: (§1)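 Uninfected control mice. [11C]-label given into the lateral tail vein in ethanol/saline (1/3) under isoflurane, then mice recovered and moved freely. Killed by cervical dislocation; blood taken by cardiac puncture, spleen, lung, liver and kidney excised, weighed and well-counted. Reported as %ID/g, mean ± SD, n=3.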

Blood [2] = assay: Drug uptake in blood of Swiss Webster thigh infected mouse model infected with methicillin-resistant Staphylococcus aureus BAA1762 at 3.7 MBq, iv after 15 mins; format: ADME, organism-based; conditions: in vivo, 0.25 h
Outline: (§2)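 Neutropenic mice (ip cyclophosphamide) given 5×10^5 MRSA cells into the left thigh muscle. [11C]-label given into the lateral tail vein in ethanol/saline (1/3) under isoflurane, then mice recovered and moved freely. Killed by cervical dislocation; muscle from both thighs and blood collected, weighed and well-counted. Reported as %ID/g, mean ± SD, n=3.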

Blood [3] = assay: Drug uptake in blood of Swiss Webster thigh infected mouse model infected with methicillin-resistant Staphylococcus aureus BAA1762 at 3.7 MBq, iv after 45 mins; format: ADME, organism-based; conditions: in vivo, 0.75 h; outline: as §2
[4] = Drug uptake in infected thigh of Swiss Webster thigh infected mouse model infected with methicillin-resistant Staphylococcus aureus BAA1762 at 3.7 MBq, iv after 45 mins; format: ADME, organism-based, Thigh muscle; conditions: in vivo, 0.75 h; outline: as §2
Liver [5] = assay: Drug uptake in liver of healthy Swiss Webster mouse at 3.7 MBq, iv after 20 mins; format: ADME, organism-based; conditions: in vivo; outline: as §1
Spleen [6] = assay: Drug uptake in spleen of healthy Swiss Webster mouse at 3.7 MBq, iv after 60 mins; format: ADME, organism-based; conditions: in vivo, 1 h; outline: as §1
Kidney [7] = assay: Drug uptake in kidney of Swiss Webster systemic infected mouse model infected with methicillin-resistant Staphylococcus aureus BAA1762 at 3.7 MBq, iv after 60 mins; format: ADME, organism-based; conditions: in vivo, 1 h
Outline: as §1, with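 “Neutropenic mice (ip cyclophosphamide) infected ip with 2×10^7 MRSA cells.” for “Uninfected control mice.”, “organs” for “spleen, lung, liver and kidney”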

Blood [8] = assay: Drug uptake in blood of Swiss Webster thigh infected mouse model infected with methicillin-resistant Staphylococcus aureus BAA1762 at 3.7 MBq, iv after 30 mins; format: ADME, organism-based; conditions: in vivo, 0.5 h; outline: as §2
[9] = Drug uptake in infected thigh of Swiss Webster thigh infected mouse model infected with methicillin-resistant Staphylococcus aureus BAA1762 at 3.7 MBq, iv after 60 mins; format: ADME, organism-based, Thigh muscle; conditions: in vivo, 1 h; outline: as §2
[10] = Drug uptake in healthy thigh of Swiss Webster thigh infected mouse model infected with methicillin-resistant Staphylococcus aureus BAA1762 at 3.7 MBq, iv after 60 mins; format: ADME, organism-based, Thigh muscle; conditions: in vivo, 1 h; outline: as §2
Blood [11] = assay: Drug uptake in blood of healthy Swiss Webster mouse at 3.7 MBq, iv after 60 mins; format: ADME, organism-based; conditions: in vivo, 1 h; outline: as §1
Blood [12] = assay: Drug uptake in blood of healthy Swiss Webster mouse at 3.7 MBq, iv after 40 mins; format: ADME, organism-based; conditions: in vivo; outline: as §1
Spleen [13] = assay: Drug uptake in spleen of Swiss Webster systemic infected mouse model infected with methicillin-resistant Staphylococcus aureus BAA1762 at 3.7 MBq, iv after 40 mins; format: ADME, organism-based; conditions: in vivo
Outline: as §1, with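 “Neutropenic mice (ip cyclophosphamide) infected ip with 2×10^7 MRSA cells.” for “Uninfected control mice.”, “organs” for “spleen, lung, liver and kidney”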

Kidney [14] = assay: Drug uptake in kidney of Swiss Webster systemic infected mouse model infected with methicillin-resistant Staphylococcus aureus BAA1762 at 3.7 MBq, iv after 20 mins; format: ADME, organism-based; conditions: in vivo
Outline: as §1, with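 “Neutropenic mice (ip cyclophosphamide) infected ip with 2×10^7 MRSA cells.” for “Uninfected control mice.”, “organs” for “spleen, lung, liver and kidney”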

Blood [15] = assay: Drug uptake in blood of Swiss Webster systemic infected mouse model infected with methicillin-resistant Staphylococcus aureus BAA1762 at 3.7 MBq, iv after 60 mins; format: ADME, organism-based; conditions: in vivo, 1 h
Outline: as §1, with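 “Neutropenic mice (ip cyclophosphamide) infected ip with 2×10^7 MRSA cells.” for “Uninfected control mice.”, “organs” for “spleen, lung, liver and kidney”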

Liver [16] = assay: Drug uptake in liver of Swiss Webster systemic infected mouse model infected with methicillin-resistant Staphylococcus aureus BAA1762 at 3.7 MBq, iv after 40 mins; format: ADME, organism-based; conditions: in vivo
Outline: as §1, with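 “Neutropenic mice (ip cyclophosphamide) infected ip with 2×10^7 MRSA cells.” for “Uninfected control mice.”, “organs” for “spleen, lung, liver and kidney”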

Liver [17] = assay: Drug uptake in liver of Swiss Webster systemic infected mouse model infected with methicillin-resistant Staphylococcus aureus BAA1762 at 3.7 MBq, iv after 60 mins; format: ADME, organism-based; conditions: in vivo, 1 h
Outline: as §1, with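 “Neutropenic mice (ip cyclophosphamide) infected ip with 2×10^7 MRSA cells.” for “Uninfected control mice.”, “organs” for “spleen, lung, liver and kidney”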

Liver [18] = assay: Drug uptake in liver of healthy Swiss Webster mouse at 3.7 MBq, iv after 60 mins; format: ADME, organism-based; conditions: in vivo, 1 h; outline: as §1
Liver [19] = assay: Drug uptake in liver of Swiss Webster systemic infected mouse model infected with methicillin-resistant Staphylococcus aureus BAA1762 at 3.7 MBq, iv after 20 mins; format: ADME, organism-based; conditions: in vivo
Outline: as §1, with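 “Neutropenic mice (ip cyclophosphamide) infected ip with 2×10^7 MRSA cells.” for “Uninfected control mice.”, “organs” for “spleen, lung, liver and kidney”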

Lung = assay: Drug uptake in lung of healthy Swiss Webster mouse at 3.7 MBq, iv after 40 mins; format: ADME, organism-based; conditions: in vivo; outline: as §1
Spleen [20] = assay: Drug uptake in spleen of Swiss Webster systemic infected mouse model infected with methicillin-resistant Staphylococcus aureus BAA1762 at 3.7 MBq, iv after 60 mins; format: ADME, organism-based; conditions: in vivo, 1 h
Outline: as §1, with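 “Neutropenic mice (ip cyclophosphamide) infected ip with 2×10^7 MRSA cells.” for “Uninfected control mice.”, “organs” for “spleen, lung, liver and kidney”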

**Q.** Which Drug uptake (Spleen [1]) does the source give for `CCCCCCc1ccc(Oc2ccccc2[11C]#N)c(O)c1` here?
**A.** 0.37 %ID/cc

**Q.** And the Drug uptake (Blood [2])?
**A.** 0.72 %ID/cc

**Q.** And the Drug uptake (Blood [3])?
**A.** 0.28 %ID/cc

**Q.** And the Drug uptake [4]?
**A.** 0.38 %ID/cc

**Q.** And the Drug uptake (Liver [5])?
**A.** 11.79 %ID/cc

**Q.** And the Drug uptake (Spleen [6])?
**A.** 0.19 %ID/cc

**Q.** And the Drug uptake (Kidney [7])?
**A.** 1.13 %ID/cc

**Q.** What about the Drug uptake (Blood [8]) of the same molecule?
**A.** 0.42 %ID/cc

**Q.** And the Drug uptake [9]?
**A.** 0.34 %ID/cc

**Q.** And the Drug uptake [10]?
**A.** 0.33 %ID/cc

**Q.** And the Drug uptake (Blood [11])?
**A.** 0.34 %ID/cc

**Q.** What about the Drug uptake (Blood [12]) of the same molecule?
**A.** 0.41 %ID/cc

**Q.** And the Drug uptake (Spleen [13])?
**A.** 0.3 %ID/cc

**Q.** What about the Drug uptake (Kidney [14]) of the same molecule?
**A.** 2.41 %ID/cc

**Q.** And the Drug uptake (Blood [15])?
**A.** 0.44 %ID/cc

**Q.** And the Drug uptake (Liver [16])?
**A.** 5.25 %ID/cc

**Q.** What about the Drug uptake (Liver [17]) of the same molecule?
**A.** 7.31 %ID/cc

**Q.** What about the Drug uptake (Liver [18]) of the same molecule?
**A.** 6.91 %ID/cc

**Q.** What about the Drug uptake (Liver [19]) of the same molecule?
**A.** 11.18 %ID/cc

**Q.** What about the Drug uptake (Lung) of the same molecule?
**A.** 1.75 %ID/cc

**Q.** And the Drug uptake (Spleen [20])?
**A.** 0.31 %ID/cc
